This note sets out measurements from ChEMBL document CHEMBL1127041, “(Imidazolylphenyl)pyrrol-2-one inhibitors of cardiac cAMP phosphodiesterase” (J Med Chem, 1993).

SMILES strings stand for the structures. The source made the active and inactive calls. The calls are words filed in the database; no cut-off is given here.

What is called inhibition is the relative decrease from the control value, in per cent. In general, EC20 refers to the concentration needed for an effect of 20%. The IC50 is the concentration that gives 50% inhibition. A lower IC50 goes with higher potency.

In test [1] the test system is Canis familiaris. The experiment in a line: Percentage decrease in Mean arterial pressure in pentobarbital anesthetized dogs at 0.3 mg/kg. The class given is functional, Canis lupus familiaris, Artery. In outline:
(§1)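 Pentobarbital-anesthetized dogs received doses of 0.1 and 0.3 mg/kg. Left ventricular dP/dt, heart rate and mean arterial pressure were monitored. Values are mean percent change from control ± SEM, n = 6.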

Test [2] relates to Canis familiaris. Nature of the test: Mean percentage change in the left ventricular contractility (dP/dt) in pentobarbital anesthetized dogs at 0.3 mg/kg. The class given is functional, Canis lupus familiaris, Heart left ventricle. In outline: as §1
The species named for test [3] is Canis lupus familiaris. The experiment in a line: Percentage inhibition of cAMP PDE in canine brain tissue. The class given is tissue-based. Particulars: dose or concentration not given here.
Test [4] has as its system Canis familiaris. Nature of the test: Mean percentage change in heart rate of pentobarbital anesthetized dogs at 0.3 mg/kg. The test is classed as functional, Canis lupus familiaris. The procedure, abridged: as §1
Test [5] has as its system Canis familiaris. The experiment in a line: Percentage decrease in Mean arterial pressure in pentobarbital anesthetized dogs at 0.1 mg/kg. The class given is functional, Canis lupus familiaris, Artery. In outline: as §1
Test [6] concerns Canis familiaris. The experiment in a line: Mean percentage change in heart rate of pentobarbital anesthetized dogs at 0.1 mg/kg. The class given is functional, Canis lupus familiaris. The procedure, abridged:
as §1

Test [7] is filed under the species Mustela putorius furo. Nature of the test: In vitro inotropic effect, 20% increase in the force of contraction of isolated ferret papillary muscle strips. Particulars: Muscle tissue. The class given is functional. In outline:
(§2)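 Isolated ferret papillary muscle in vitro. The read-out is the dose that gives a 20% rise in contractile force over control (EC20). "NR" means this rise was not reached at 100 μM.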

Test [8] relates to Canis familiaris. Nature of the test: Mean percentage change in the left ventricular contractility (dP/dt) in pentobarbital anesthetized dogs at 0.1 mg/kg. The test is classed as functional, Canis lupus familiaris, Heart left ventricle. In outline:
as §1

Test [9] is described as follows: (§3) Inhibition of cAMP PDE in canine cardiac tissue. Set-up: species or system Canis lupus familiaris. In outline: (§4)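 The enzyme was partially purified cAMP phosphodiesterase from canine brain or cardiac tissue. IC50 is the concentration giving 50% inhibition, taken from the mean of three separate dose-response determinations. Near the IC50, inhibition at the test doses ranged by less than ±8%.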

Test [10] is filed under the species Canis lupus familiaris. The description is as §3. Particulars: concentration not given here. In outline: as §4
For test [11], the species on record is Mustela putorius furo. Nature of the test: In vitro inotropic effect, 20% increase in the force of contraction of isolated ferret papillary muscle strips (Not reached at 100 uM). The test is classed as functional. Particulars: Muscle tissue. The procedure, abridged:
as §2

The species named for test [12] is Canis lupus familiaris. The experiment in a line: Inhibition of cAMP PDE in canine brain. Particulars: concentration not given here. The procedure, abridged: as §4
The subject of test [13] is Canis familiaris. The experiment in a line: Percentage decrease in Mean arterial pressure in pentobarbital anesthetized dogs at 3 mg/kg. The test is classed as functional, Canis lupus familiaris, Artery. In outline:
(§5)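 Pentobarbital-anesthetized dogs were given the agent intravenously at 1 and 3 mg/kg. Left ventricular dP/dt, heart rate and mean arterial pressure were monitored. Values are mean percent change from control ± SEM, n = 4.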

The test system of test [14] is Canis familiaris. Nature of the test: Mean percentage change in the left ventricular contractility (dP/dt) in pentobarbital anesthetized dogs at 3 mg/kg. The class given is functional, Canis lupus familiaris, Heart left ventricle. In outline: as §5
Test [15] deals with Canis familiaris. Nature of the test: Mean percentage change in the left ventricular contractility (dP/dt) in pentobarbital anesthetized dogs at 1 mg/kg. The test is classed as functional, Canis lupus familiaris, Heart left ventricle. In outline:
as §5

Test [16] deals with Canis familiaris. Nature of the test: Percentage decrease in Mean arterial pressure in pentobarbital anesthetized dogs at 1 mg/kg. The test is classed as functional, Canis lupus familiaris, Artery. In outline:
as §5

Test [17] deals with Canis familiaris. The experiment in a line: Mean percentage change in heart rate of pentobarbital anesthetized dogs at 1 mg/kg. The class given is functional, Canis lupus familiaris. In outline:
as §5

Test [18] deals with Canis familiaris. Nature of the test: Mean percentage change in heart rate of pentobarbital anesthetized dogs at 3 mg/kg. The class given is functional, Canis lupus familiaris. In outline:
as §5

Test [19] is filed under the species Mustela putorius furo. The experiment in a line: In vitro inotropic effect, 20% increase in the force of contraction of isolated ferret papillary muscle strips (two EC20 determinations). The class given is functional. The following applies: Muscle tissue. In outline: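 Contractile force was measured in isolated ferret papillary muscle in vitro. EC20 is the dose that gives a 20% increase in force. Two separate EC20 determinations were made.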

Test [20] in a line: Inhibition of cAMP PDE from canine brain. Set-up: species or system Canis lupus familiaris. The procedure, abridged: as §4

Consider `Cc1[nH]c(=O)c(C#N)cc1-c1ccncc1` [MILRINONE], for which the values for the Decrease in the test with Canis familiaris [1] and in the test on Canis familiaris [5] were 30% and 13%, respectively. The Increase with Canis familiaris [2] is on record as 81%; in the test with Canis familiaris [4] it was 32%; in the test on Canis familiaris [6], 19%; in the test with Canis familiaris [8], 57%. For the same compound, the inhibition in the test listed under Canis lupus familiaris [3] was 34%. The 20% effect level in the test listed under Mustela putorius furo [7] (EC20) was put at 0.5 µM. In test [9], this compound showed a half-maximal inhibitory concentration (IC50) of 5.5 µM.

As for `COc1ccc(C2CNC(=O)C2)cc1OC` (configuration not stated), the values for the inhibition in the test listed under Canis lupus familiaris [10] and in the test listed under Canis lupus familiaris [12] were 3% and 36%, respectively. Besides, in the test listed under Mustela putorius furo [11], the EC20 result was “Not reached”.

Turning to `CCC1=C(c2ccc(-n3ccnc3C)cc2)CNC1=O`, the values for the Decrease with Canis familiaris [13] and in the test with Canis familiaris [16] were 30% and 18%, respectively. Also, the inhibition in the test filed under Canis lupus familiaris [3] was below 5%. For the same compound, the Increase amounted to 80% in the test on Canis familiaris [14], 52% with Canis familiaris [15], 8% in the test on Canis familiaris [17] and 22% in the test with Canis familiaris [18]. For the same compound, in the test filed under Mustela putorius furo [7], the 20% effect level (EC20) was put at 4.8 µM. In test [9], this compound yielded an IC50 of 39 µM.

Take `CCC1=C(c2ccc(-n3ccnc3)cc2)CNC1=O`: the values for the Decrease with Canis familiaris [13] and in the test on Canis familiaris [16] were 22% and 13%, respectively. In the test filed under Canis lupus familiaris [3], the inhibition was determined as 10%. Further, the Increase in the test on Canis familiaris [14] stood at 44%; with Canis familiaris [15], 21%; with Canis familiaris [17] it was 9%; in the test with Canis familiaris [18], 21%. The compound further returned an EC20 in the test filed under Mustela putorius furo [7] of 10.7 µM. Further, half-maximal inhibition in test [9] (IC50) required 48 µM.

Compound `COc1ccc(C2=CC(=O)NC2)cc1OC` yielded an inhibition in the test listed under Canis lupus familiaris [10] of 46%. In the test listed under Mustela putorius furo [19], the concentration for an effect of 20% (EC20) came out at 6.5 µM. For the same compound, half-maximal inhibition in test [20] (IC50) was put at 40 µM.

With `CC1=C(c2ccc(-n3ccnc3C)cc2)CNC1=O`, the figures for the Decrease in the test on Canis familiaris [13] and in the test on Canis familiaris [16] were 10% and 6%, respectively. The same compound returned an inhibition in the test filed under Canis lupus familiaris [3] of 10%. Further, the Increase in the test on Canis familiaris [14] amounted to 33%; with Canis familiaris [15], 14%; in the test on Canis familiaris [17], 7%; in the test with Canis familiaris [18] it was 14%. The compound also gave a concentration for an effect of 20% (EC20) in the test listed under Mustela putorius furo [7] of 10.2 µM. In test [9], this compound came in with an IC50 of 30 µM.

For `COc1ccc(C2=C(C)C(=O)NC2)cc1OC`, the IC50 in test [20] is 100 µM; in test [9], 26 µM. The same compound yielded an EC20 in the test filed under Mustela putorius furo [7] of 3.8 µM.

In the test listed under Canis lupus familiaris [10], `COc1ccc(C2CNC(=O)C2)cc1OC1CCCC1` (configuration not stated) [ROLIPRAM] returned an inhibition of 28%. In addition, it took 0.8 µM to reach half-maximal inhibition in [20] (IC50). Moreover, the EC20 entry in the test filed under Mustela putorius furo [11] is “inactive”.

In the case of `CC1=C(c2ccc(-n3ccnc3)cc2)CNC1=O`, the Decrease in the test on Canis familiaris [13] is listed as 14%; with Canis familiaris [16], 3%. This compound also came in with an inhibition in the test filed under Canis lupus familiaris [3] of 16%. For the same compound, the Increase in the test with Canis familiaris [14] is 75%; in the test with Canis familiaris [15], 40%; in the test on Canis familiaris [17] it was 7%; with Canis familiaris [18], 19%. Also, the EC20 in the test filed under Mustela putorius furo [7] stood at 2.3 µM. Further, inhibition in [9] was half-maximal at 25 µM (IC50).
